# Measurements from different studies.
# Compare with care: the assays were run in different laboratories.
# Target: Vascular endothelial growth factor receptor 1 (FLT1, Homo sapiens, UniProt P17948)
# One construct used (P17948 827-1158, limits assumed): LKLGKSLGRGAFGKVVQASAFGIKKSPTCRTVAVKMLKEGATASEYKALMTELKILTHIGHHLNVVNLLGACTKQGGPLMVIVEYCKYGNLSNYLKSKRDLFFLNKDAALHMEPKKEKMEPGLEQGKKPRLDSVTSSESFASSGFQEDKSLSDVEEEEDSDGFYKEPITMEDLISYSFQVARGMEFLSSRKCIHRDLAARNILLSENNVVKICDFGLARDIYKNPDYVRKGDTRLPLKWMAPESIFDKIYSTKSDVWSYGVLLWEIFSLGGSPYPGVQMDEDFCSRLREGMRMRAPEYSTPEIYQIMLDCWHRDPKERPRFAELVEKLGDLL
Compound,test,measurement,result
Cc1ccc(NC(=O)c2ccc(C)c(C(F)(F)F)c2)cc1C#Cc1nn(C2CCC(O)CC2)c2ncnc(N)c12 (centres unmarked),"enzyme activity, inhibitor, radiometric",IC50,15 nM
Cc1ccc(C(=O)Nc2ccc(Oc3cc4cnn(C)c4cc3-c3cn[nH]c3)c(F)c2)c(=O)n1-c1ccc(F)cc1,"enzyme activity in cells, inhibitor",IC50,> 1000 nM
COc1ccc2c(Oc3ccc4c(C(=O)Nc5ccccc5N)cccc4c3)ccnc2c1,"enzyme activity, inhibitor",IC50,8 nM
CC(C)(C)n1nc(-c2ccc3nc(OC4CC4)ccc3c2)c(C(N)=O)c1N,cell-free assay,IC50,8380 nM
Cc1cnc(-c2ccc(-c3ccc(NC(=O)Nc4c(F)cc(F)cc4F)cc3F)c3c2C(=O)NC3)[nH]1,"binding, competition with immobilised ligand",Kd,13 nM
CC(C)(C)n1nc(-c2cnc3cc(OC4CC4)ccc3c2)c(C(N)=O)c1N,cell-free assay,IC50,> 10000 nM
C=CC(=O)Nc1cccc(CN2C(=O)N(c3c(Cl)c(OC)cc(OC)c3Cl)Cc3cnc(NCCCCN(CC)CC)nc32)c1,"binding, competition with immobilised ligand",Kd,32 nM
CNC(=O)c1cc2c(Oc3ccc(NC(=O)C4(C(=O)Nc5ccc(F)cc5)CC4)cc3)ccnc2cc1OC,"enzyme activity, inhibitor, radiometric",IC50,13 nM
